According to ChEMBL document CHEMBL3352401, “Synthesis and antiviral activity of new phenylimidazopyridines and N-benzylidenequinolinamines derived by molecular simplification of phenylimidazo[4,5-g]quinolines” (Eur J Med Chem, 2014):

Tests used:
[1] = Antiviral activity against Human respiratory syncytial virus A2 ATCC VR-1540 infected in Vero 76 cells after 5 days by plaque reduction assays; format: functional, cell-based; conditions: ATCC VR-1540, Vero 76, 120 h
[2] = Cytotoxicity against mock-infected African green monkey Vero 76 cells assessed as reduction in proliferation after 48 to 96 hrs by MTT method; format: cell-based; conditions: chlorocebus sabaeus, Vero 76 cells (mock-infected)
How it was run: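 Vero-76 cells seeded at 4 × 10⁵ cells/mL in D-MEM with L-glutamine, kanamycin and 10% FBS. Incubated at 37 °C, 5% CO₂, with or without serial dilutions of compound; viability read by MTT after 48–96 h. Run in parallel with antiviral assays. CC50 obtained by linear regression of % of untreated control.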

[3] = test system: Human immunodeficiency virus 1; test: Antiviral activity against HIV-13B infected in MT4 cells assessed as protection from virus-induced cytopathogenicity after 4 days by MTT method; format: functional, organism-based; conditions: Human immunodeficiency virus 1, 3B, MT4, 96 h
How it was run: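 HIV-1 IIIB, taken from persistently infected H9/IIIB supernatant. MT-4 cells (1×10⁴/well) in RPMI with serial compound dilutions, infected with 100 CCID50 (m.o.i. 0.01). Viability by MTT after 4 days at 37 °C. EC50 = 50% protection from cytopathogenicity, by linear regression against untreated controls. Compounds kept as 100 mM DMSO stocks, diluted in medium.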

[4] = test system: Coxsackievirus B5; test: Antiviral activity against Coxsackievirus B5 Faulkner (ATCC VR-185) infected in Vero 76 cells after 3 days by plaque reduction assays; format: functional, organism-based; conditions: Enterovirus B, Vero 76, 72 h
[5] = Cytotoxicity against mock-infected human MT4 cells assessed as reduction in proliferation after 96 hrs by MTT method; format: cell-based
How it was run: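 Exponentially growing MT-4 cells seeded at 1 × 10⁵ cells/mL in RPMI-1640 with 10% FBS, penicillin and streptomycin. Held 96 h at 37 °C, 5% CO₂ with or without serial compound dilutions; viability by MTT. Compounds dissolved in DMSO at 100 mM stock, then diluted in medium. CC50 by linear regression.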

[6] = test system: Human poliovirus 1 strain Sabin; test: Antiviral activity against Poliovirus 1 strain Sabin ATCC VR-1562 infected in Vero 76 cells after 2 days by plaque reduction assays; format: functional, organism-based; conditions: Enterovirus C, ATCC VR-1562, Vero 76, 48 h
[7] = test system: Vesicular stomatitis Indiana virus; test: Antiviral activity against Vesicular stomatitis Indiana virus ATCC VR 158 infected in Vero 76 cells after 2 days by plaque reduction assays; format: functional, organism-based; conditions: ATCC VR 158, Vero 76, 48 h
[8] = Antiviral activity against Simian virus 12 3651 (ATCC VR- 214) infected in BHK21 cells assessed as protection from virus-induced cytopathogenicity after 3 to 4 days by MTT method; format: functional, cell-based; conditions: BHK-21
How it was run: (§1)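 Confluent monolayers grown overnight (BHK-21 at 5×10⁴ cells/well for YFV and Reo-1; MDBK at 3×10⁴ cells/well for BVDV). Infection at m.o.i. 0.01 for 2 h in maintenance MEM-Earle with 0.5% inactivated FBS, then serial compound dilutions added. Viability read by MTT after 3–4 days at 37 °C. EC50 taken from linear regression against untreated controls.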

[9] = Antiviral activity against Vaccinia virus Lister ATCC VR-1549 infected in Vero 76 cells after 3 days by plaque reduction assays; format: functional, cell-based; conditions: ATCC VR-1549, Vero 76, 72 h
[10] = Cytotoxicity against mock-infected bovine MDBK cells assessed as reduction in proliferation after 72 hrs by MTT method; format: cell-based, Bos taurus; conditions: cattle
How it was run: (§2)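 MDBK and BHK cells seeded at 6 × 10⁵ and 1 × 10⁶ cells/mL respectively. Medium was MEM-Earle with L-glutamine, 1 mM pyruvate and kanamycin, plus 10% horse serum (MDBK) or 10% FBS (BHK). Cells exposed to serial compound dilutions at 37 °C, 5% CO₂; MTT viability read at 72 h. CC50 by linear regression versus untreated controls.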

[11] = test system: Yellow fever virus; test: Antiviral activity against Yellow fever virus 17D Stamaril Pasteur J07B01 infected in BHK21 cells assessed as protection from virus-induced cytopathogenicity after 3 to 4 days by MTT method; format: functional, cell-based; conditions: Stamaril Pasteur J07B01, BHK-21; how it was run: as §1
[12] = Cytotoxicity against mock-infected hamster BHK21 cells assessed as reduction in proliferation after 72 hrs by MTT method; format: cell-based, Mesocricetus auratus, BHK-21; how it was run: as §2
[13] = test system: Human alphaherpesvirus 1; test: Antiviral activity against Human herpesvirus 1 strain KOS ATCC VR- 1493 infected in Vero 76 cells after 3 days by plaque reduction assays; format: functional, organism-based; conditions: Human alphaherpesvirus 1, KOS ATCC VR1493, Vero 76, 72 h
[14] = Antiviral activity against Bovine viral diarrhea virus 1-NADL ATCC VR-534 infected in MDBK cells assessed as protection from virus-induced cytopathogenicity after 3 to 4 days by MTT method; format: functional, cell-based; conditions: Bovine viral diarrhea virus isolates and strains, ATCC VR-534, MDBK; how it was run: as §1

Compound	EC50 [1] [µM]	CC50 [2] [µM]	EC50 [3] [µM]	EC50 [4] [µM]	CC50 at 96 h [5] [µM]	EC50 [6] [µM]	EC50 [7] [µM]	EC50 [8] [µM]	EC50 [9] [µM]	CC50 at 72 h [10] [µM]	EC50 [11] [µM]	CC50 at 72 h [12] [µM]	EC50 [13] [µM]	EC50 [14] [µM]
O=c1cnn([C@@H]2O[C@H](CO)[C@@H](O)[C@H]2O)c(=O)[nH]1 [6-AZAURIDINE]	1.2	≥ 12.5	–	–	–	–	–	–	–	–	–	–	–	–
Brc1cnc2[nH]c(C3CCCCC3)nc2c1	> 100	> 100	> 100	20	> 100	> 100	> 100	> 100	16	> 100	> 100	> 100	> 100	> 100
FC(F)(F)c1ccc(-c2nc3cccnc3[nH]2)cc1	> 100	> 100	> 100	18	> 100	> 100	> 100	> 100	> 100	> 100	> 100	> 100	> 100	> 100
Nc1ccn(C[C@@H](CO)OCP(=O)(O)O)c(=O)n1 [CIDOFOVIR]	–	> 100	–	–	–	–	–	–	19	–	–	–	–	–
N#Cc1ccc(/C=N/c2cc3c(=O)cc[nH]c3c(Cl)c2N)cc1	> 100	> 100	> 100	> 100	> 100	> 100	> 100	> 100	> 100	> 100	> 87	> 100	> 100	28
Brc1cnc2[nH]c(-c3ccoc3)nc2c1	> 40	40	20	> 40	20	> 40	> 40	> 100	> 40	40	> 100	> 100	> 40	40
C#C[C@@]1(O)[C@H](O)[C@@H](CO)O[C@H]1n1ccc(N)nc1=O [2'-ETHYNYL-D-CYTIDINE]	–	> 100	–	–	–	23	–	–	–	–	–	–	–	–
C[C@@]1(O)[C@H](O)[C@@H](CO)O[C@H]1n1ccc(N)nc1=O	–	–	–	–	–	–	–	16	–	–	> 100	–	–	–
c1cnc2[nH]c(-c3ccoc3)nc2c1	> 100	> 100	> 100	> 100	> 100	> 100	> 100	> 100	> 100	> 100	> 100	> 100	> 100	> 100
N#Cc1ccc(/C=N/c2cc3cccnc3c(Cl)c2N)cc1	26	> 100	> 100	46	46	> 100	> 100	> 100	> 100	> 100	> 100	> 100	> 100	2
Nc1nc2c(ncn2COCCO)c(=O)[nH]1 [ACYCLOVIR]	–	> 100	–	–	–	–	–	–	–	–	–	–	–	–
N#Cc1ccc(-c2nc3cccnc3[nH]2)cc1	> 100	> 100	> 100	> 100	> 100	> 100	> 100	> 100	> 100	> 100	> 100	> 100	> 100	> 100
N#Cc1ccc(-c2nc3ccncc3[nH]2)cc1	> 100	> 100	> 100	> 100	> 100	> 100	> 100	> 100	56	> 100	> 100	> 100	> 100	9
FC(F)(F)c1ccc(-c2nc3cc(Br)cnc3[nH]2)cc1	> 100	> 100	> 100	> 100	> 100	> 100	> 100	> 100	4	> 100	> 100	> 100	> 100	> 100
C[C@@]1(O)[C@H](O)[C@@H](CO)O[C@H]1n1cnc2c(=O)[nH]c(N)nc21 [2'-B-METHYL-GUANOSINE]	–	–	–	–	–	–	–	–	–	> 100	–	> 100	–	1.1
O=[N+]([O-])c1ccc(-c2nc3cc4cccnc4c(Cl)c3[nH]2)cc1	> 100	> 100	> 100	> 100	> 100	> 100	> 100	> 100	> 100	> 100	> 100	> 100	> 44	1.2
Nc1c(/N=C/c2ccc(C(F)(F)F)c([N+](=O)[O-])c2)cc2cccnc2c1Cl	> 90	90	> 100	16	20	22	> 90	> 100	> 90	> 100	> 75	> 100	> 100	11
Nc1c(/N=C/c2ccc(C(F)(F)F)cc2)cc2cccnc2c1Cl	12	90	> 100	29	49	57	> 90	> 25	> 90	> 100	> 25	> 25	> 100	14
Nc1c(/N=C/c2ccc([N+](=O)[O-])cc2)cc2cccnc2c1Cl	14	> 100	> 100	> 100	53	> 100	> 100	> 100	88	> 100	> 100	> 100	> 100	1.7
CC(=O)c1ccc(-c2nc3ccncc3[nH]2)cc1	> 100	> 100	> 100	> 100	> 100	> 100	> 100	> 100	> 100	> 100	> 100	> 100	> 100	7
c1cnc2[nH]c(C3CCCCC3)nc2c1	> 100	> 100	> 100	86	> 100	> 100	> 100	> 100	> 100	> 100	> 100	> 100	> 100	> 100
CC(=O)c1ccc(-c2nc3cccnc3[nH]2)cc1	> 100	> 100	> 100	> 100	> 100	> 100	> 100	> 100	> 100	> 100	> 100	> 100	> 100	65
